# Source: PubChem
# Htt clearance: mutant huntingtin protein clearance | HeLa Exon1htt(103Q)mCFP, aggregate imaging; zero = plate's median compound well | inhibition, % at 1.5 µM | 0.42% of 47,000 active;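 active means inhibition of aggregate fluorescence above about 70%, also judged a hit by eye on the cell image, limit read from the data, passing the limit was not always enough; inconclusive means no rule stated for this call; inactive means not judged a hit on image review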;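 further: cells exposed to compound for three days before fixation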
# SF-1 act: activates the human nuclear receptor SF-1; Q13285; CHO-K1 Gal4-SF-1 LBD luciferase reporter; % increase over DMSO SF-1-specific signal; activation, % at 10 µM; 1.9% of 65,000 active; AID 522;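 active means activation above the mean activation of all tested compounds plus 3 SD, cut at about 50% in these data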
#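 Assay system: CHO-K1 cells co-transfected with Gal4 DBD–human SF-1 LBD, 5xGal4 luciferase reporter; doses: 10 µM only; incubation: 20 h compound exposure at 37 °C after 1 h cell settling; signal: luciferase light emission; evaluation: percent activation versus DMSO; repeats: one test per compound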
# M1 antagonist: antagonists of rat M1 muscarinic receptor; P08482; CHO-M1 cells, Fluo-4 calcium, ACh EC80 antagonist mode; hits give low values; B-score at 10 µM; 3.4% of 64,000 active;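 active means calcium fluorescence response, raw or row-and-column corrected B-score, differing from the plate sample mean either way at a set confidence level, mostly lower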
# RORa activator: activators of human nuclear receptor RORA; CHO-K1 Gal4-RORA LBD luciferase reporter, luminescence; percent increase over mock-subtracted basal signal; activation, % at 10 µM; 1.5% of 65,000 active;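 active means activation above the mean of all tested compounds plus 3 SD, cut at about 49% in these data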;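 further: 0% = DMSO-treated RORA cells and 100% = added signal equal to DMSO minus mock-transfected cells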
# Target sequence (P35398 whole entry, looked up, the tested form may be a part): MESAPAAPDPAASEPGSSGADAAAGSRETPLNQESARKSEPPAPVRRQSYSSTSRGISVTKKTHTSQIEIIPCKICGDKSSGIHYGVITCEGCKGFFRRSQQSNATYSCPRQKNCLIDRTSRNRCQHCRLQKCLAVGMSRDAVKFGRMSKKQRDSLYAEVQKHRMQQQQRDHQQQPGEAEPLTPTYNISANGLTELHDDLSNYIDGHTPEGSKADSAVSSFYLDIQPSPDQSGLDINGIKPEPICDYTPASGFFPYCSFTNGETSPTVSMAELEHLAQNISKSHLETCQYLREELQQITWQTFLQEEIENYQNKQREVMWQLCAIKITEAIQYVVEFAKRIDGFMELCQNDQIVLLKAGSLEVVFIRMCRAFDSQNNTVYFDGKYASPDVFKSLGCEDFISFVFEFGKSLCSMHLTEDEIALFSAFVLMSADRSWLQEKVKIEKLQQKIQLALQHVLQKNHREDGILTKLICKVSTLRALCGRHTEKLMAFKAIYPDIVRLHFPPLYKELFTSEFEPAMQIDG
# M1 agonist: M1 muscarinic receptor agonism | CHO-M1 cells, Fluo-4 calcium fluorescence, agonist mode; hits give high values | B-score at 10 µM | 3% of 64,000 active;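 active means fluorescence rise, raw or as B-score row- and column-corrected plate score, outside the 99.7% band of its plate's samples, either direction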
# D1 allo mod: allosteric modulators of human D1 dopamine receptor; B-score at 10 µM; HEK293 D1, CRE-luciferase, dopamine EC30 potentiation; actives deviate in either direction; 5.9% of 58,000 active; P21728; AID 641;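 active means luminescence count or its row- and column-corrected plate score outside the 99.7% band of the plate's sample wells, on either side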
# * marks the source's active call; other numbers are inactive results; ? = inconclusive; . = no result shown. Most compounds without a hit are left out; they make up all but 11% or so of the library.
SMILES,Htt clearance,SF-1 act,M1 antagonist,RORa activator,M1 agonist,D1 allo mod
COC(=O)c1ccccc1NC(=O)C1CCCN(S(=O)(=O)c2ccccc2)C1 (centres undefined),3.6,8.3,-0.0919,1.1,0.993,-0.129
COc1cccc(Cn2c(-c3nonc3N)nc3ccccc32)c1,.,62.3*,0.0462,12.6,0.609,-0.0654
Fc1ccc(-c2nnc(-c3ccc(Cl)cc3Cl)o2)cc1,-94.2,-23.8,1.5,-11.8,-0.311,-2.89*
Cn1c(=O)c2c3c(sc2n2c(SCC(=O)c4ccccc4)nnc12)COC(C)(C)C3,.,-11.5,-2.89*,-11.0,-0.78,.
COCCCNC(=O)C(F)(F)C(F)(F)C(=O)NCCCOC,.,5.3,0.613,0.9,-0.234,0.303
Cc1ccc(S(=O)(=O)N2CCCC(C(=O)N(Cc3cccs3)C3CC3)C2)cc1 (centres undefined),.,-17.5,0.317,-7.2,0.104,.
Cc1cc(C)n(-c2ccc(C(=O)Nc3sccc3C(N)=O)cc2)n1,.,61.8*,-0.782,31.0,1.1,0.0103
CC(C)(C)c1ccc(-c2conc2N)cc1,.,51.6*,0.567,23.0,0.687,-2.9
COc1cc(Cn2c(-c3nonc3N)nc3ccccc32)ccc1C,-188.7,25.6,-0.326,2.6,-0.703,0.636
CC(=O)Oc1ccccc1C(=O)Oc1ccc(/C=N/n2cnnc2)cc1,-25.7,-17.9,0.208,3.5,-1.04,-3.3*
O=C(c1ccco1)N1CCCC(c2nc(-c3ccc(S(=O)(=O)NCc4ccccc4)cc3)no2)C1 (centres undefined),.,-21.4,-0.729,-24.1,5.62,0.34
Clc1cccc(-c2nc(-c3ccccn3)no2)c1,14.9,-70.9,0.566,-61.7,-1.49,-6.91*
CC(C)C(NC(=O)OC(C)(C)C)C(=O)N1CCCC1C(=O)NC(Cc1ccccc1)C(N)=O (centres undefined),-50.4,-12.3,0.00535,-18.1,-0.298,0.819
COc1ccc(S(=O)(=O)N2CCC(C(=O)Nc3ccc4c(c3)OCCO4)CC2)cc1OC,-68.1,.,.,.,.,.
Cc1ccc(-c2nn(C)c(=O)c3ccccc23)cc1S(=O)(=O)NCCN1CCOCC1,-49.2,-1.8,-0.518,3.6,-0.084,3.36
O=C1c2ccccc2C(=O)C1c1ccncc1,32.7,1.2,-1.2,31.6,-1.35,-3.51*
N#CCCn1cc(/C=N/O)c(-c2ccc(-c3ccccc3)cc2)n1,.,56.7*,0.382,34.5,0.626,0.314
Cc1nnsc1C(=O)Nc1cccc(Cl)c1Cl,-8.9,.,.,.,.,.
COc1nnc(-c2ccc(N3CCCCC3)c(NC(C)=O)c2)c2ccccc12,53.7,.,.,.,.,.
COc1cc(C(=O)N2CCCc3ccccc32)cc(OC)c1OC,-31.6,.,.,.,.,.
Cc1ccc(C)c(N2CCN(C(=O)c3ccc(NS(=O)(=O)c4c(C)noc4C)cc3)CC2)c1,.,0.4,2.24*,-9.3,0.0905,-0.835
CCn1c(SCC(=O)NCc2ccc3c(c2)OCO3)nnc1-c1c[nH]c2ccccc12,.,-8.8,-0.162,3.2,0.37,-0.175
Cn1c(-c2ccc(C(C)(C)C)cc2)n[nH]c1=S,-39.6,2.5,0.798,46.3,0.415,-0.0306
CCSc1nnc(-c2ccc(Cl)cc2Cl)o1,.,54.5*,1.97*,40.1,0.0702,0.39
Cc1ccc2nc(-c3cccc(S(=O)(=O)N(C)C)c3)cn2c1,-9.2,51.5*,-1.27,56.4*,1.52,-1.16
SMILES,Htt clearance,SF-1 act,M1 antagonist,RORa activator,M1 agonist,D1 allo mod
COc1ccc(CCNS(=O)(=O)c2ccc3c(c2)OCCO3)cc1,10.3,-18.9,0.0839,-16.1,-1.06,0.95
COC(=O)C(C)Sc1nc2c(c(=O)n(C)c(=O)n2C)n1CCC(C)C (centres undefined),.,-3.9,-1.22,2.0,0.622,.
Cc1cc(C)n(-c2ccc(C(=O)Nc3ccc4c(c3)OCCO4)cc2)n1,2.8,34.7,-0.519,75.3*,-0.613,-0.251
CCOc1cc(C(=O)OCc2ccc(C(=O)OC)o2)cc(Br)c1OC,24.2,-3.9,-0.616,23.0,-0.382,0.383
CCn1cc(C(=O)N2CCCc3ccccc32)c2cc(OC)c(OC)cc2c1=O,-240.9,-3.3,0.882*,-0.4,-0.117,0.177
c1ccc(-n2ncc3c(NCc4cccnc4)ncnc32)cc1,.,40.9,0.074,51.5*,0.189,.
CC(C)Oc1cc(O)c2c(=O)c(-c3ccc(O)cc3)coc2c1,.,58.3*,0.623,45.7,-0.216,-1.05
COC(=O)c1ccsc1NC(=O)c1ccc2c(c1)OCCO2,.,23.3,0.284,30.5,1.44,3.79*
O=C(CNS(=O)(=O)c1cccc2nsnc12)NCc1ccc(Cl)cc1,.,8.0,0.529,-14.9,-1.56,-0.618
O=S(=O)(Nc1nc2ccccc2nc1Nc1ccc2c(c1)OCCO2)c1cccs1,.,25.3,0.00576,23.6,0.0218,-1.28
Cc1cc(C(F)(F)F)n(-c2nc(C(=O)Nc3ccccc3Oc3ccccc3)cs2)n1,-4.9,.,.,.,.,.
O=C(Nc1nnc(C2CCCCC2)s1)c1cccs1,14.1,53.7*,0.316,41.1,-0.299,-1.02
CCCCNC(=O)C1CCN(C/C(C)=C/c2ccccc2)CC1,-102.4,.,.,.,.,.
CC(C)CNS(=O)(=O)c1ccc(C(=O)Nc2ccc3c(c2)OCCO3)cc1,27.7,9.0,-0.188,73.2*,0.515,0.321
CCOC(=O)N1CCN(C(=O)c2ccc(CS(=O)(=O)c3ccccc3OC)o2)CC1,.,-4.6,-0.0382,2.9,0.0698,-0.0227
COCCCN(C(C)=O)c1nc(-c2ccc(OC)cc2)cs1,.,98.1*,0.269,84.5*,0.833,0.539
CCC1(C)Cc2c(sc3c2c(=O)n(C)c2nnc(SCc4ccccc4)n32)CO1 (centres undefined),18.0,0.2,0.146,4.5,-0.00296,.
Cc1cc2cc3c(cc2nc1SCC(=O)Nc1ccccc1)CCC3,35.9,.,.,.,.,.
Cc1nnc(SCc2nc3ccccc3s2)n1-c1ccccc1,.,26.1,-0.226,75.5*,-0.0193,2.61
COc1cccc(C(=O)CSc2nnc(-c3cccs3)o2)c1,.,-20.6,0.0754,-15.7,0.376,-0.1
C1CCN(c2nc3nonc3nc2N2CCCCC2)CC1,.,-13.3,-0.2,18.7,1.01,0.76
O=C(CSc1ncnc2c1oc1ccccc12)NCc1ccc(F)cc1,.,9.5,-0.392,7.5,0.432,0.333
Cc1ccc(NC(=O)c2ccccc2)s1,-8.4,2.9,-0.198,39.0,0.557,-5.19*
Cc1ccc(-c2cc(C(=O)N3CCCC3)no2)cc1,.,-50.9,0.947,-50.7,0.632,-5.16*
COc1ccc(C(=O)Nc2cccc(OC)c2)cc1,14.4,81.2*,-0.144,46.3,0.0789,-3.71*
SMILES,Htt clearance,SF-1 act,M1 antagonist,RORa activator,M1 agonist,D1 allo mod
O=C1N(CCCN2C(=O)C3(OCCO3)c3ccccc32)c2ccccc2C12OCCO2,.,-14.9,0.0319,53.2*,-0.292,.
Cc1ccccc1NC(=O)C1CCN(c2cc(-c3ccccc3)nc3ncnn23)CC1,26.8,.,.,.,.,.
CCOc1ccc(Nc2nc(Cc3nnc(SCC(=O)c4ccc(C)c(C)c4)o3)cs2)cc1,-277.2,.,.,.,.,.
O=C(Nn1cnnc1)c1ccccc1CCc1ccccc1,.,-12.4,.,-1.6,.,-0.336
CCN(CC)c1ccc2c(c1)oc(=O)c1c(Cl)cc(=O)oc12,-5.7,17.0,-0.105,22.1,44.8*,-1.38
COc1ccc2nc(NCCCNC(=O)c3cc(OC)c(OC)c(OC)c3)c(C#N)cc2c1,-12.0,9.7,-0.79,-9.6,15.1*,0.0944
CC1(C)Cc2c(oc3ncn4ncnc4c23)CO1,19.7,-1.8,-0.326,-16.0,-0.258,.
COc1cccc(C(=O)Nc2ccc(NC(=O)C(C)(C)C)cn2)c1,-15.4,-34.0,-0.31,-6.3,-1.08,-6.32*
Cc1cc(C(=O)CNCc2ccco2)c(C)n1-c1ccc(F)cc1,.,52.9*,0.68,69.7*,-1.31,.
